Results from different studies.
Protocols differ between the studies behind these lines.
SIRT2: NAD-dependent protein deacetylase sirtuin-2 (SIRT2, Homo sapiens, UniProt Q8IXJ6)
CDC7: Cell division cycle 7-related protein kinase (CDC7, Homo sapiens, UniProt O00311)
polA: DNA polymerase I, thermostable (polA, Thermus aquaticus, UniProt P19821)
Maoa: Amine oxidase [flavin-containing] A (Maoa, Rattus norvegicus, UniProt P21396)
RORC: Nuclear receptor ROR-gamma (RORC, Homo sapiens, UniProt P51449)
SLC22A8: Organic anion transporter 3 (SLC22A8, Homo sapiens, UniProt Q8TCC7)
AMY2: Pancreatic alpha-amylase (AMY2, Sus scrofa, UniProt P00690)

SMILES	target	observed	action	method	pH	notes	IC50 [nM]
CCCCCCCCCCCCNC(=S)NCCCC[C@H](NC(=O)OCc1ccccc1)C(=O)N[C@@H](CCCCN)C(=O)N[C@@H](CCCNC(=N)N)C(N)=O	SIRT2	enzyme activity	inhibitor	–	–	–	90
Cc1nccc2c1c(=O)n(C)c1cc(OC[C@@H](N)CC(C)C)c(C#N)cc21	Cyclin-G-associated kinase (GAK, Homo sapiens, UniProt O14976)	enzyme activity	inhibitor	radiometric	–	–	60
Cc1cc(-c2cc3nc([C@@H](N)C(C)C)[nH]c(=O)c3s2)ccn1	CDC7	enzyme activity	inhibitor	–	–	–	1790
Cc1cc(Nc2cc(CN3CCOCC3)c3nc(C)c(Cc4ccc(Cl)cc4F)n3n2)n[nH]1	Fibroblast growth factor receptor 3 (FGFR3, Homo sapiens, UniProt P22607)	enzyme activity	inhibitor	TR-FRET	–	–	106
CN1CCN(c2ccc(Nc3ncc4cc(C#N)c(=O)n(C5CCCC5)c4n3)cc2)CC1	Ephrin type-A receptor 5 (EPHA5, Homo sapiens, UniProt P54756)	enzyme activity	inhibitor	–	–	–	408
CCNC(=O)[C@H](CCCNC(=N)CF)NC(=O)c1ccccc1	Protein-arginine deiminase type-3 (PADI3, Homo sapiens, UniProt Q9ULW8)	enzyme activity	inhibitor	–	–	–	157000
O=c1oc(Cl)c(Cl)c2ccccc12	Rhomboid protease GlpG (glpG, Escherichia coli, UniProt P09391)	enzyme activity	inhibitor	–	–	–	11000
CCCCCCCCCCCCCC(=O)Oc1ccc2ccc(=O)oc2c1	polA	enzyme activity	inhibitor	–	–	–	113000
CC(C)[C@H](N)c1nc2cc(-c3ccnc(Cl)c3)sc2c(=O)[nH]1	CDC7	enzyme activity	inhibitor	–	–	–	2200
CC(=NN=C1CS(=O)(=O)N(C)c2ccccc21)c1cc(Cl)sc1Cl	Maoa	enzyme activity	inhibitor	fluorescence	–	–	2480
CCCCCCCCCCCCNC(=S)NCCCC[C@H](NC(=O)OCc1ccccc1)C(=O)N[C@@H](Cc1c[nH]c2ccccc12)C(=O)N[C@@H](CCC(=O)O)C(N)=O	SIRT2	enzyme activity	inhibitor	–	–	–	100
CC(Oc1ccc2c(c1)N(S(=O)(=O)c1cccc(C(F)(F)F)c1)CC2)c1c(F)cccc1Cl (stereo not drawn)	RORC	ligand displacement	–	radioligand	–	–	350
O=C(O)c1cc(-c2ccc(F)cc2F)ccc1O	SLC22A8	transporter uptake	inhibitor	–	–	–	720
CC/C=C\C/C=C\C/C=C\C/C=C\C/C=C\CCCC(=O)O	polA	enzyme activity	inhibitor	–	–	–	> 100000
CCCCCCCCCCCCNC(=S)NCCCC[C@H](NC(=O)OCc1ccccc1)C(=O)N[C@@H](Cc1c[nH]c2ccccc12)C(=O)N[C@@H](CC(N)=O)C(N)=O	SIRT2	enzyme activity	inhibitor	–	–	–	260
O=S(=O)(c1ccnc(C(F)(F)F)c1)N1CCc2ccc(OCc3c(F)cccc3Cl)cc21	RORC	ligand displacement	–	radioligand	–	–	230
O=C(Cc1cccs1)N[C@@H]1C(=O)N2C(C(=O)[O-])=C(C[n+]3ccccc3)CS[C@H]12	Chymotrypsinogen A (Bos taurus, UniProt P00766)	enzyme activity	inhibitor	fluorescence	–	–	6000
O=S(=O)(c1cccc(C(F)(F)F)c1)N1CCc2ccc(OCc3ccccc3OC(F)(F)F)cc21	RORC	ligand displacement	–	radioligand	–	–	290
O=C1Nc2ccccc2/C1=N/NS(=O)(=O)c1cc(Cl)cc(Cl)c1O	AMY2	enzyme activity	inhibitor	–	–	–	1600
CCn1ncc2c1-c1cnc(N)c(c1)O[C@H](C)c1cc(F)ccc1-c1nn(C)nc1C2	Tyrosine-protein kinase Fer (FER, Homo sapiens, UniProt P16591)	enzyme activity	inhibitor	radiometric	–	–	24
O=C(NO)c1ccc(CN(c2cnccn2)c2cnccn2)cc1	SIRT2	enzyme activity	inhibitor	fluorescence	–	–	> 10000
O=S(=O)(c1cccc(C(F)(F)F)c1)N1CCc2ccc(OCc3c(Cl)cccc3C(F)(F)F)cc21	RORC	ligand displacement	–	radioligand	–	–	170
CCCCCCCCCCCCNC(=S)NCCCC[C@H](NC(C)=O)C(=O)N[C@@H](C)C(=O)N[C@@H](CCCNC(=N)N)C(N)=O	SIRT2	enzyme activity	inhibitor	–	–	–	50

SMILES	target	observed	action	method	pH	notes	IC50 [nM]
C=CC(=O)Nc1cc(Nc2nccc(Nc3cc(Cl)c(F)cc3C(C)(C)O)n2)c(OC)cc1N1CC[C@@H](N(C)C)C1	Tyrosine-protein kinase Fes/Fps (FES, Homo sapiens, UniProt P07332)	enzyme activity	inhibitor	–	–	with preincubation	1760
O=S(=O)(c1cccc(C(F)(F)F)c1)N1CCc2ccc(OCc3c(F)cccc3Cl)cc21	RORC	ligand displacement	–	radioligand	–	–	120
O=C(O)c1ccnc2c(O)cccc12	Lysine-specific demethylase 4D (KDM4D, Homo sapiens, UniProt Q6B0I6)	enzyme activity	inhibitor	AlphaScreen	–	–	7300
C=C(C)[C@@H]1CCC(C)=C[C@H]1c1c(O)cc(CCCCC)cc1O	Prostaglandin E synthase (PTGES, Homo sapiens, UniProt O14684)	enzyme activity	inhibitor	–	–	–	> 10000
COc1ccc(S(=O)(=O)N/N=C2\C(=O)Nc3ccc(Cl)cc32)cc1	AMY2	enzyme activity	inhibitor	–	–	–	13100
CCS(=O)(=O)N1CC(CC#N)(n2cc(-c3ncnc4[nH]ccc34)cn2)C1	SLC22A8	transporter uptake	inhibitor	radiometric	–	–	8400
COc1cccc(S(=O)(=O)N2CCc3ccc(OCc4c(F)cccc4Cl)cc32)c1	RORC	ligand displacement	–	radioligand	–	–	250
CC(C)[C@H]1CC[C@H](C(=O)N[C@H](Cc2ccccc2)C(=O)O)CC1	SLC22A8	transporter uptake	inhibitor	–	–	–	860
COc1ccc(S(=O)(=O)N/N=C2\C(=O)Nc3ccccc32)cc1	AMY2	enzyme activity	inhibitor	–	–	–	11600
OC[C@@H]1[C@@H](O)[C@H](O)[C@@H](O)[C@@H]2O[C@H]12	Beta-glucosidase (GBA2, Homo sapiens, UniProt Q9HCG7)	enzyme activity	inhibitor	–	pH 5	lysate	26700
CCCCCCCCCCCCNC(=S)NCCCC[C@H](NC(=O)OCc1ccccc1)C(=O)N[C@@H](Cc1c[nH]c2ccccc12)C(=O)N[C@@H](CCNC(=N)N)C(N)=O	SIRT2	enzyme activity	inhibitor	–	–	–	160
CNC(=O)c1cc2c(Oc3ccc(NC(=O)C4(C(=O)Nc5ccc(F)cc5)CC4)cc3)ccnc2cc1OC	Tyrosine-protein kinase FRK (FRK, Homo sapiens, UniProt P42685)	enzyme activity	inhibitor	radiometric	–	–	13
COc1ccc2c(Oc3ccc4c(C(=O)Nc5ccccc5N)cccc4c3)ccnc2c1	Voltage-dependent L-type calcium channel subunit alpha-1C (CACNA1C, Homo sapiens, UniProt Q13936)	ion current	inhibitor	–	–	–	> 10000
Cc1cccc(S(=O)(=O)N2CCc3ccc(OCc4c(F)cccc4Cl)cc32)c1	RORC	ligand displacement	–	radioligand	–	–	230
COc1cc(C=Cc2cc(-c3ccccc3)nc(O)n2)ccc1O	AMY2	enzyme activity	inhibitor	absorbance	–	–	23700
O=C(O)CCc1nc(-c2ccccc2)c(-c2ccccc2)o1	SLC22A8	transporter uptake	inhibitor	–	–	–	870
CC(C)[C@H](N)c1nc2cc(-c3ccncc3F)sc2c(=O)[nH]1	CDC7	enzyme activity	inhibitor	–	–	–	1.84
Cc1cccc(Br)c1COc1ccc2c(c1)N(S(=O)(=O)c1cccc(C(F)(F)F)c1)CC2	RORC	ligand displacement	–	radioligand	–	–	160
Cc1cnc(-c2ccc(-c3ccc(NC(=O)Nc4c(F)cc(F)cc4F)cc3F)c3c2C(=O)NC3)[nH]1	Serine/threonine-protein kinase 3 (STK3, Homo sapiens, UniProt Q13188)	enzyme activity	inhibitor	–	–	–	7.1
CC(=NN=C1CS(=O)(=O)N(C)c2ccccc21)c1sccc1Cl	Maoa	enzyme activity	inhibitor	fluorescence	–	–	1040
CCCCCCCCNC(=S)NCCCC[C@H](NS(C)(=O)=O)C(=O)N[C@H](C)C(=O)N[C@@H](CCCNC(=N)N)C(N)=O	SIRT2	enzyme activity	inhibitor	–	–	–	400
O=C(O)CNC(=O)C(=O)O	Hypoxia-inducible factor 1-alpha inhibitor (HIF1AN, Homo sapiens, UniProt Q9NWT6)	enzyme activity	inhibitor	mass spectrometry	–	–	< 1000
